# Hits are enriched below; roughly 2% of the tested compounds scored in any of these assays.
# EBI2 block: EBI2 receptor antagonists, beta-arrestin recruitment, primary screen, cell-based, luminescence, 7a,25-OHC stimulation, uHTS. G-protein coupled receptor 183 (Homo sapiens), P32249. 7a,25-OHC stimulated. inhibition, % at 5 µM. actives 0.81% (n = 360,000). AID 651636, 2012; in the data active = inhibition above about 38%;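 also: enzyme fragment complementation signal reports receptor beta-arrestin coupling in cells; 0% = agonist plus DMSO wells and 100% = wells without agonist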
# APJ agonist: agonists of human apelin receptor APJ, primary screen, CHO-K1 cells, PathHunter beta-arrestin, luminescence; P35414; 0% DMSO wells, 100% apelin; activation, % at 20 µM; actives 0.11% (n = 330,000); AID 2520, 2010;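 active = activation more than six SD over the plate average, tested at 20 µM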;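 also: 0% = DMSO alone and 100% = apelin-13 at 10 nM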
#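 Test system: CHO-K1 APJ beta-arrestin complementation cell line. Amount: cell density 1000 per well. Controls: DMSO negative, 10 nM Apelin-13 positive. Signal: luminescent beta-gal fragment complementation, chemiluminescent substrate. Read-out basis: agonist-driven arrestin binding to APJ. Timing: compound stimulation 90 min at 25 °C, detection 60 min.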
# CXCR6 inh: CXCR6 receptor inhibitors, primary screen, cell-based, beta-arrestin, luminescence, CHO-K1 PathHunter, 1536-well; actives 0.36% (n = 360,000); C-X-C chemokine receptor type 6 (Homo sapiens), O00574; inhibition, % at 20 µM; in the data active = inhibition above about 34%, passing the limit was not always enough;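 also: antagonist mode with CXCL16 agonist at 10 nM final; 0% = 10 nM CXCL16 with DMSO and 100% = unstimulated wells without agonist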
# CCR6 antag: CCR6 receptor antagonists, primary screen, cell-based, CHO-K1, luminescence, beta-arrestin, uHTS; C-C chemokine receptor type 6 (Homo sapiens), P51684; CHO-K1 CCR6 PathHunter beta-arrestin, CCL20-stimulated; inhibition, % at 20 µM; actives 0.49% (n = 340,000); AID 493098, 2011;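 active = compounds whose inhibition of the agonist-driven luminescence signal at 20 µM reaches about 50%, limit read from the data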;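 also: cells stimulated with CCL20 at 14 nM final; plate controls were DMSO with CCL20 for no effect and DMSO without agonist for full effect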
# Target sequence (P51684 whole entry, looked up): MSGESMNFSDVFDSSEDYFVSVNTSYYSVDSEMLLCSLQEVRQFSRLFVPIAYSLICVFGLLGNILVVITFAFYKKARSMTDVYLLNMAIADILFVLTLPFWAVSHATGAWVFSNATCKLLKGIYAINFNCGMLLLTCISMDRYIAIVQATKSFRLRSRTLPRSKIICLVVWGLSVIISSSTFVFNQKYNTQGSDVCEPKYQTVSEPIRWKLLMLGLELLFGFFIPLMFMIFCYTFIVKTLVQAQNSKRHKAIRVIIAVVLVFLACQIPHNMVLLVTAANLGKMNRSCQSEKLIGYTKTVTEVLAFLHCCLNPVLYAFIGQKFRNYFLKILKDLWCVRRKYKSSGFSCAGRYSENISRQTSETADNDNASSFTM
# FXN GAA850 act: FXN promoter activators, primary screen, cell-based, luciferase luminescence, HEK293 lucGAA850; activation, % at 6 µM; actives 0.56% (n = 360,000); HEK293 lucGAA850 FXN promoter luciferase reporter, 24 h; percent of 10 µM SAHA response; AID 540364, 2011;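 active = activation above the average of all compounds screened plus 3 SD, cutoff fixed separately per campaign, cut at about 7.5% in these data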;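 also: 0% = DMSO wells and 100% = 10 µM SAHA wells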
# APJ antagonist: antagonists of human apelin receptor APJ, primary screen, CHO-K1 cells, beta-arrestin complementation, luminescence. P35414. inhibition, % at 20 µM. actives 0.32% (n = 330,000). AID 2521, 2010;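 active = inhibition above about 40% at 20 µM, limit read from the data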;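 also: cells challenged with 10 nM apelin-13 agonist together with compound; plate controls were apelin-13 plus DMSO wells for no effect and DMSO wells lacking apelin-13 for full effect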
# EBI2 conf: EBI2 antagonist hit retest, beta-arrestin, confirmation, cell-based, single concentration, luminescence, 7a,25-OHC stimulation; shares compounds with EBI2 block; 7a,25-OHC antagonism; inhibition, % at 5 µM; actives 29% (n = 2,400);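 active = inhibition of at least 50%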
# EBI2 agonist: EBI2 agonist activity of antagonist hits, confirmation, counter-screen for EBI2 antagonist project, cell-based, single concentration, agonist mode, luminescence. 2,400 tested, under 10 active. activation, % at 5 µM. EBI2-expressing cells, 60 min; 0% vehicle, 100% 7α,25-dihydroxycholesterol control. shares compounds with EBI2 block;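 active = activation of at least 50%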
# bGal counter: E. coli beta-galactosidase enzyme inhibition, confirmation, counter-screen for EBI2 antagonist project, biochemical, luminescence, single concentration. shares compounds with EBI2 block. purified beta-galactosidase, luminescent Galacton Star, 15 min. inhibition, % at 5 µM. actives 1% (n = 2,400);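 active = replicate-average signal at least 3 plate SD below neutral wells, shown as high inhibition, flagging enzyme-inhibiting false positives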;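 also: 0% = DMSO wells with enzyme and 100% = wells lacking enzyme; higher means stronger loss of beta-gal luminescence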
# An asterisk follows results filed as active; / = not tested or not shown.
SMILES,EBI2 block,APJ agonist,CXCR6 inh,CCR6 antag,FXN GAA850 act,APJ antagonist,EBI2 conf,EBI2 agonist,bGal counter
CC(C)C(NC(=O)c1ccccc1)C(=O)N1CCN(C/C=C/c2ccccc2)CC1 (centres undefined),22.4,-2.3,9.3,2.5,0.9,6.4,/,/,/
O=C1CCCC2=C1C1(CCCCC1)N=C(Nc1nc3ccccc3o1)N2,47.4*,4.0,2.3,-26.5,2.7,15.7,40.1,-1.8,-21.1
C[C@H](CO)N1C[C@H](C)[C@@H](CN(C)C(=O)C2CCCCC2)OCc2cn(nn2)CCCC1=O,-4.4,/,1.2,/,-0.7,/,/,/,/
O=C1NN(c2cccc(Br)c2)C(=O)/C1=C\c1ccc(O)cc1,2.1,-7.3,2.6,26.7,0.1,22.5,/,/,/
COc1ccc(C=NNC(=S)NC23CC4CC(CC(C4)C2)C3)cc1OC,40.6,/,16.5,23.4,0.6,/,/,/,/
NC(=O)c1cccc(-c2cnc3c(Nc4cccc(OC(F)(F)C(F)F)c4)nccn23)c1,44.6*,/,-6.8,/,5.0,/,41.8,-1.9,-9.0
O=C(COc1ccc2cc(Br)ccc2c1)N1CCCC1,68.8*,4.1,-0.4,2.7,2.1,5.5,44.4,1.7,8.0
CCOc1ccc(S(=O)(=O)N2CCN(C(=O)C3CCC3)CC2)cc1,0.2,-5.2,-4.0,-5.7,2.4,-12.7,/,/,/
COc1ccc(N(C)S(=O)(=O)c2cccc(C(=O)Nc3cccc(C(=O)NC4CC4)c3)c2)cc1,9.9,7.6,2.1,-4.4,-2.4,-5.6,/,/,/
OCCN1CCN(Cc2cc(Cl)c3cccnc3c2O)CC1,-4.0,7.3,2.5,-5.3,-1.2,-13.7,/,/,/
Cc1sc2ncnc(N3CCC(C(=O)NNC(=O)COc4ccc(Br)cc4)CC3)c2c1C,56.9*,0.0,-7.1,0.6,0.9,8.3,35.8,-1.1,-8.5
O=C(O)/C=C/c1ccc([N+](=O)[O-])o1,8.7,0.9,-8.0,-4.4,2.8,-39.1,/,/,/
O=C(C#Cc1ccccc1)Nc1cccc(F)c1,-44.3,2.1,-10.1,-16.8,-8.0,-18.0,/,/,/
COc1cc2ccccc2cc1C(=O)N1CCN(C(C)=O)CC1,66.3*,-4.4,4.6,5.0,1.1,8.9,51.6*,0.0,-12.9
COc1ccc(Nc2nccc(-c3ccc(C#N)cc3)n2)cc1,3.8,-0.6,-3.6,3.5,0.7,5.8,/,/,/
CCOC(=O)C1CCN(C(=O)COc2ccc(Cl)cc2)CC1,75.1*,5.3,5.9,7.2,4.0,8.2,54.3*,-2.0,-10.0
CC1(NC(=S)Nc2ccc3ccccc3c2)CCS(=O)(=O)C1 (centres undefined),11.2,-0.7,-2.4,5.8,1.3,-9.8,/,/,/
COc1cccc(N2CCN(C(=O)c3ccc4ccccc4c3)CC2)c1,62.4*,-5.3,-19.4,4.3,4.1,-3.5,41.8,1.1,5.1
CCn1c(C(=O)OC)cc2c1ccn2-c1ccc(F)cc1,46.1*,-4.2,5.1,16.3,7.3,18.1,20.4,-1.3,-8.0
COc1cc2c(cc1OC)/C(=C/C(=O)c1ccc(F)cc1)NCC2,4.0,-1.0,-6.7,-13.2,4.2,-0.9,/,/,/
CCOC(=O)[C@H](C)N1[C@H](C)[C@H](c2ccccc2)Oc2ccc(Cl)cc2S1(=O)=O,46.0*,/,1.8,30.1,-2.1,/,22.2,-1.2,-14.1
Cc1ccccc1OCC(=O)OCC(=O)NC1CCCCCC1,7.3,-1.9,-9.8,6.0,-1.4,-55.8,/,/,/
